Converted amounts (≈) assume the structure as drawn.
How the values were obtained:
Klebsiella pneumoniae [1] = experiment: Antibacterial activity against extended-spectrum beta-lactamase harboring Klebsiella pneumoniae ATCC 700603 after 18 to 24 hrs by two-fold serial dilution method; type: functional
Procedure, shortened: (§1)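 Agar two-fold serial dilution in Mueller-Hinton agar. Strains came from the Chinese Center for Disease Control and Prevention. Compounds were dissolved in 0.1 N NaOH and water, then diluted in melted agar to final levels stepping down from 128. Plates were inoculated with bacterial cfu and incubated at 35 C for 18–24 h. MIC is the lowest concentration giving 90% growth inhibition.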

Proteus mirabilis = experiment: Antibacterial activity against Proteus mirabilis 13-1 after 18 to 24 hrs by two-fold serial dilution method; type: functional
Procedure, shortened: (§2)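 Agar two-fold dilution MIC. Compounds were dissolved in 0.1 N NaOH and water, then serially diluted in melted Mueller-Hinton agar, with top concentrations starting at 128. Plates were inoculated at about 10 cfu and incubated at 35 °C for 18–24 h. MIC was taken as the lowest concentration giving 90% inhibition of growth.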

Escherichia coli [2] = experiment: Antibacterial activity against extended-spectrum beta-lactamase harboring Escherichia coli ATCC 35218 after 18 to 24 hrs by two-fold serial dilution method; type: functional; procedure, shortened: as §1
[3] = system: Mycobacterium tuberculosis; experiment: Antimycobacterial activity against Mycobacterium tuberculosis H37Rv after 7 days; type: functional; conditions: 168 h
Procedure, shortened: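 Rapid direct susceptibility test in 48-well plates. Two-fold dilutions of compound from DMSO stocks were mixed with an equal volume of bacterial suspension. Medium-only wells served as growth controls and water-only wells as no-growth controls. Plates were sealed and held at 37 C in a humid box, and controls were checked at 3 days. MIC (90% growth inhibition) was read visually by high-magnification observation of the cells and re-read at 7 days.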

Enterococcus faecalis [4] = experiment: Antibacterial activity against Enterococcus faecalis ATCC 29212 after 18 to 24 hrs by two-fold serial dilution method; type: functional; procedure, shortened: as §2
[5] = system: Staphylococcus epidermidis; experiment: Antibacterial activity against methicillin-sensitive Staphylococcus epidermidis ATCC 12228 after 18 to 24 hrs by two-fold serial dilution method; type: functional; procedure, shortened: as §2
Proteus vulgaris = experiment: Antibacterial activity against Proteus vulgaris ATCC 29905 after 18 to 24 hrs by two-fold serial dilution method; type: functional; procedure, shortened: as §2
[6] = Cytotoxicity against African green monkey Vero cells assessed as reduction in cell viability after 72 hrs by MTT assay; type: cell-based; conditions: chlorocebus sabaeus
Procedure, shortened: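 VERO cells were kept in MEM with Earle's salts and 10% FBS at 37 °C, 5% CO2. They were seeded in 96-well plates and allowed to recover for 24 h. Cells were then exposed to compounds in DMSO over a series from 1000 down to 4 for 72 h. Viability was read by MTT, and CC50 was calculated by Bliss analysis.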

[7] = system: Stenotrophomonas maltophilia; experiment: Antibacterial activity against Stenotrophomonas maltophilia ATCC 13636 after 18 to 24 hrs by two-fold serial dilution method; type: functional; procedure, shortened: as §2
Staphylococcus aureus [8] = experiment: Antibacterial activity against methicillin-sensitive Staphylococcus aureus ATCC 29213 after 18 to 24 hrs by two-fold serial dilution method; type: functional; procedure, shortened: as §1
Escherichia coli [9] = experiment: Antibacterial activity against extended-spectrum beta-lactamase deficient Escherichia coli ATCC 25922 after 18 to 24 hrs by two-fold serial dilution method; type: functional; procedure, shortened: as §2
[10] = system: Acinetobacter calcoaceticus; experiment: Antibacterial activity against Acinetobacter calcoaceticus ATCC 19606 after 18 to 24 hrs by two-fold serial dilution method; type: functional; procedure, shortened: as §2
Enterococcus faecium [11] = experiment: Antibacterial activity against Enterococcus faecium 13-7 after 18 to 24 hrs by two-fold serial dilution method; type: functional; procedure, shortened: as §2
Enterococcus faecium [12] = experiment: Antibacterial activity against Enterococcus faecium ATCC 700221 after 18 to 24 hrs by two-fold serial dilution method; type: functional; procedure, shortened: as §2
Staphylococcus aureus [13] = experiment: Antibacterial activity against methicillin-resistant Staphylococcus aureus ATCC 33591 after 18 to 24 hrs by two-fold serial dilution method; type: functional; procedure, shortened: as §1
Enterobacter cloacae = experiment: Antibacterial activity against Enterobacter cloacae ATCC 43560 after 18 to 24 hrs by two-fold serial dilution method; type: functional
Klebsiella pneumoniae [14] = experiment: Antibacterial activity against extended-spectrum beta-lactamase deficient Klebsiella pneumoniae 15-2 after 18 to 24 hrs by two-fold serial dilution method; type: functional; procedure, shortened: as §2
Providencia rettgeri = experiment: Antibacterial activity against Providencia rettgeri ATCC 31052 after 18 to 24 hrs by two-fold serial dilution method; type: functional; procedure, shortened: as §2
Citrobacter freundii = experiment: Antibacterial activity against extended-spectrum beta-lactamase harboring Citrobacter freundii ATCC 43864 after 18 to 24 hrs by two-fold serial dilution method; type: functional; procedure, shortened: as §1
Serratia marcescens = experiment: Antibacterial activity against Serratia marcescens ATCC 21074 after 18 to 24 hrs by two-fold serial dilution method; type: functional; procedure, shortened: as §2
Klebsiella aerogenes = experiment: Antibacterial activity against Enterobacter aerogenes ATCC 13048 after 18 to 24 hrs by two-fold serial dilution method; type: functional; procedure, shortened: as §2
Enterococcus faecalis [15] = experiment: Antibacterial activity against Enterococcus faecalis ATCC 51299 after 18 to 24 hrs by two-fold serial dilution method; type: functional; procedure, shortened: as §2
Pseudomonas aeruginosa = experiment: Antibacterial activity against Pseudomonas aeruginosa ATCC 27853 after 18 to 24 hrs by two-fold serial dilution method; type: functional; procedure, shortened: as §2
[16] = system: Staphylococcus epidermidis; experiment: Antibacterial activity against methicillin-resistant Staphylococcus epidermidis 13-3 after 18 to 24 hrs by two-fold serial dilution method; type: functional; procedure, shortened: as §1
Morganella morganii = experiment: Antibacterial activity against Morganella morganii ATCC 25830 after 18 to 24 hrs by two-fold serial dilution method; type: functional; procedure, shortened: as §2

SMILES	MIC90 (Klebsiella pneumoniae [1])	MIC90 (Proteus mirabilis)	MIC90 (Escherichia coli [2])	MIC90 [3]	MIC90 (Enterococcus faecalis [4])	MIC90 [5]	MIC90 (Proteus vulgaris)	CC50 at 72 h [6]	MIC90 [7]	MIC90 (Staphylococcus aureus [8])	MIC90 (Escherichia coli [9])	MIC90 [10]	MIC90 (Enterococcus faecium [11])	MIC90 (Enterococcus faecium [12])	MIC90 (Staphylococcus aureus [13])	MIC90 (Enterobacter cloacae)	MIC90 (Klebsiella pneumoniae [14])	MIC90 (Providencia rettgeri)	MIC90 (Citrobacter freundii)	MIC90 (Serratia marcescens)	also measured
CO/N=C1\C(=O)N(CCCN2CCN(c3cc4c(cc3F)c(=O)c(C(=O)OCCCN3C(=O)/C(=N/OC)c5ccccc53)cn4C3CC3)CC2)c2ccccc21	64 µg/mL (≈ 83.8 µM)	64 µg/mL (≈ 83.8 µM)	4 µg/mL (≈ 5.24 µM)	12.5 µg/mL (≈ 16.4 µM)	64 µg/mL (≈ 83.8 µM)	32 µg/mL (≈ 41.9 µM)	32 µg/mL (≈ 41.9 µM)	64 µg/mL (≈ 83.8 µM)	128 µg/mL (≈ 168 µM)	128 µg/mL (≈ 168 µM)	4 µg/mL (≈ 5.24 µM)	128 µg/mL (≈ 168 µM)	> 128 µg/mL	128 µg/mL (≈ 168 µM)	> 128 µg/mL	32 µg/mL (≈ 41.9 µM)	32 µg/mL (≈ 41.9 µM)	64 µg/mL (≈ 83.8 µM)	64 µg/mL (≈ 83.8 µM)	64 µg/mL (≈ 83.8 µM)	MIC90 (Klebsiella aerogenes): 64 µg/mL (≈ 83.8 µM); MIC90 (Enterococcus faecalis [15]): 128 µg/mL (≈ 168 µM); MIC90 (Pseudomonas aeruginosa): 64 µg/mL (≈ 83.8 µM); MIC90 [16]: 128 µg/mL (≈ 168 µM); MIC90 (Morganella morganii): 128 µg/mL (≈ 168 µM)
CCO/N=C1\C(=O)N(CCCN2CCN(c3cc4c(cc3F)c(=O)c(C(=O)OCCCN3C(=O)/C(=N/OCC)c5ccccc53)cn4C3CC3)CC2)c2ccccc21	64 µg/mL (≈ 80.8 µM)	64 µg/mL (≈ 80.8 µM)	32 µg/mL (≈ 40.4 µM)	25 µg/mL (≈ 31.6 µM)	64 µg/mL (≈ 80.8 µM)	64 µg/mL (≈ 80.8 µM)	128 µg/mL (≈ 162 µM)	32 µg/mL (≈ 40.4 µM)	> 128 µg/mL	128 µg/mL (≈ 162 µM)	8 µg/mL (≈ 10.1 µM)	> 128 µg/mL	> 128 µg/mL	> 128 µg/mL	> 128 µg/mL	64 µg/mL (≈ 80.8 µM)	64 µg/mL (≈ 80.8 µM)	128 µg/mL (≈ 162 µM)	128 µg/mL (≈ 162 µM)	> 128 µg/mL	MIC90 (Klebsiella aerogenes): 64 µg/mL (≈ 80.8 µM); MIC90 (Enterococcus faecalis [15]): > 128 µg/mL; MIC90 (Pseudomonas aeruginosa): 64 µg/mL (≈ 80.8 µM); MIC90 [16]: 128 µg/mL (≈ 162 µM); MIC90 (Morganella morganii): 64 µg/mL (≈ 80.8 µM)
Cc1ccc2c(c1)C(=O)C(=O)N2CCCOC(=O)c1cn(C2CC2)c2cc(N3CCN(CCCN4C(=O)C(=O)c5cc(C)ccc54)CC3)c(F)cc2c1=O	64 µg/mL (≈ 87.2 µM)	64 µg/mL (≈ 87.2 µM)	8 µg/mL (≈ 10.9 µM)	50 µg/mL (≈ 68.1 µM)	64 µg/mL (≈ 87.2 µM)	32 µg/mL (≈ 43.6 µM)	64 µg/mL (≈ 87.2 µM)	64 µg/mL (≈ 87.2 µM)	128 µg/mL (≈ 174 µM)	64 µg/mL (≈ 87.2 µM)	8 µg/mL (≈ 10.9 µM)	64 µg/mL (≈ 87.2 µM)	> 128 µg/mL	128 µg/mL (≈ 174 µM)	> 128 µg/mL	32 µg/mL (≈ 43.6 µM)	64 µg/mL (≈ 87.2 µM)	128 µg/mL (≈ 174 µM)	64 µg/mL (≈ 87.2 µM)	> 128 µg/mL	MIC90 (Klebsiella aerogenes): 128 µg/mL (≈ 174 µM); MIC90 (Enterococcus faecalis [15]): > 128 µg/mL; MIC90 (Pseudomonas aeruginosa): 128 µg/mL (≈ 174 µM); MIC90 [16]: 128 µg/mL (≈ 174 µM); MIC90 (Morganella morganii): 64 µg/mL (≈ 87.2 µM)
